Reference: ChEMBL document CHEMBL1149108, “Arecoline tripeptide inhibitors of proteasome” (J Med Chem, 2004)
Non-standard residues stand in square brackets, D forms with d. Residues, ends and D or L forms follow the SMILES beside them. ξ: configuration not given here. *: point of attachment. Fmoc = O=C(OCC1c2ccccc2-c2ccccc21)*; Cbz = O=C(OCc1ccccc1)*; ξNle = CCCCC(N)C(=O)O; NHBn = c1ccc(CN*)cc1

Tests used:
[1] = molecular target: Proteasome; experiment: Inhibitory activity was evaluated against chymotrypsin-like enzyme; assay type: subcellular
Summary of the method: (§1)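 Proteasome partially purified from lymphoblastoid cell lines, affinity-purified and dialysed against 25 mM Tris-HCl pH 7.5. Enzyme untreated or pretreated with 0.01-20 µM compound, then incubated 30 min at 37 °C in activity buffer with fluorogenic substrate: Suc-LLVY-AMC for chymotrypsin-like, Boc-LRR-AMC for trypsin-like. Fluorescence read at ex 360/em 465 nm; IC50 derived.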

[2] = molecular target: Proteasome; experiment: Inhibitory activity was evaluated against trypsin-like (proteasome) enzyme; assay type: subcellular; summary of the method: as §1
[3] = test system: Proteasome; experiment: Inhibitory activity was evaluated against postacid PGPH active site; assay type: subcellular
Summary of the method: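 Postacidic (PGPH) activity measured with Ac-YVAD-AMC on partially purified, affinity-purified lymphoblastoid proteasome in 25 mM Tris-HCl pH 7.5. Enzyme untreated or pretreated with 0.01-20 µM compound, then substrate added for 30 min at 37 °C in activity buffer. Fluorescence read at ex 360/em 465 nm; IC50 calculated.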

[4] = Half-life in culture medium was determined; assay type: ADME
Summary of the method: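 Compound (stock 10 mg/mL in acetonitrile/H2O 1:1) added to RPMI containing 20% FCS and incubated at 37 °C for up to 2 days. Ethanol added to stop the reaction, then centrifugation and RP-HPLC of the supernatant. Half-life taken from least-squares linear regression of log inhibitor concentration versus time, at least five points.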

[5] = Half-life in human plasma was determined; assay type: ADME
Summary of the method: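 Compound incubated with human plasma (0.6 mL in 1.5 mL total) in 10 mM Tris-HCl pH 7.5 at 37 °C for up to 360 min. Ethanol added to stop the reaction, then centrifugation and RP-HPLC of the supernatant. Half-life taken from least-squares regression of log concentration versus time, minimum five points.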

Row | half-life [4] | half-life [5] | Compound | IC50 [1] | IC50 [2] | IC50 [3]
1 | – | – | CC(C)C[C@H](NC(=O)[C@H](CO)NC(=O)[C@H](Cc1ccccc1)NC(=O)OCc1ccccc1)C(=O)NCc1ccccc1 | 2.18 µM | 4.82 µM | 17.6 µM
2 | > 6 h | > 6 h | CC(C)C[C@H](NC(=O)[C@H](CO)NC(=O)[C@@H](NC(=O)C1=CCCNC1)C(C)C)C(=O)NCc1ccccc1 | 0.52 µM | 2.16 µM | > 20 µM
3 | – | – | CC(C)C[C@H](NC(=O)[C@H](CO)NC(=O)[C@H](Cc1ccccc1)NC(=O)OCC1c2ccccc2-c2ccccc21)C(=O)NCc1ccccc1 | 11 µM | 12.9 µM | 19.1 µM
4 | > 6 h | > 6 h | CC(C)C[C@H](NC(=O)[C@H](CO)NC(=O)[C@H](Cc1ccccc1)NC(=O)C1=CCCNC1)C(=O)NCc1ccccc1 | 1.23 µM | 2.93 µM | > 20 µM
5 | > 6 h | 4.92 h | CC(C)C[C@H](NC(=O)C1=CCCNC1)C(=O)N[C@@H](CC(C)C)C(=O)N[C@@H](CC(C)C)C(=O)NCc1ccccc1 | 1.41 µM | 2.57 µM | > 20 µM
6 | – | – | CCCCC(NC(=O)OCc1ccccc1)C(=O)N[C@@H](CO)C(=O)N[C@@H](CC(C)C)C(=O)NCc1ccccc1 (stereo partly drawn) (Cbz-[ξNle]-Ser-Leu-NHBn) | > 20 µM | 18.2 µM | > 20 µM
7 | – | – | CCCCC(NC(=O)OCC1c2ccccc2-c2ccccc21)C(=O)N[C@@H](CO)C(=O)N[C@@H](CC(C)C)C(=O)NCc1ccccc1 (stereo partly drawn) (Fmoc-[ξNle]-Ser-Leu-NHBn) | > 20 µM | > 20 µM | > 20 µM
8 | – | – | CC(C)C[C@H](NC(=O)[C@H](CO)NC(=O)[C@H](C)NC(=O)OCC1c2ccccc2-c2ccccc21)C(=O)NCc1ccccc1 (HELM PEPTIDE1{[O=C(OCC1c2ccccc2-c2ccccc21)[*:2]].A.S.L.[c1ccc(CN[*:1])cc1]}$$$$V2.0) | > 20 µM | > 20 µM | > 20 µM
9 | – | – | CC[C@H](C)[C@H](NC(=O)OCC1c2ccccc2-c2ccccc21)C(=O)N[C@@H](CO)C(=O)N[C@@H](CC(C)C)C(=O)NCc1ccccc1 (HELM PEPTIDE1{[O=C(OCC1c2ccccc2-c2ccccc21)[*:2]].I.S.L.[c1ccc(CN[*:1])cc1]}$$$$V2.0) | > 20 µM | > 20 µM | > 20 µM
10 | – | – | CC(C)C[C@H](NC(=O)OCC1c2ccccc2-c2ccccc21)C(=O)N[C@@H](CC(C)C)C(=O)N[C@@H](CC(C)C)C(=O)NCc1ccccc1 (HELM PEPTIDE1{[O=C(OCC1c2ccccc2-c2ccccc21)[*:2]].L.L.L.[c1ccc(CN[*:1])cc1]}$$$$V2.0) | 12.2 µM | 10.7 µM | > 20 µM
11 | – | – | CC(C)C[C@H](NC(=O)OCC1c2ccccc2-c2ccccc21)C(=O)N[C@@H](CO)C(=O)N[C@@H](CC(C)C)C(=O)NCc1ccccc1 (HELM PEPTIDE1{[O=C(OCC1c2ccccc2-c2ccccc21)[*:2]].L.S.L.[c1ccc(CN[*:1])cc1]}$$$$V2.0) | > 20 µM | > 20 µM | > 20 µM
12 | – | – | CC(C)C[C@H](NC(=O)[C@H](CO)NC(=O)[C@@H]1CCCN1C(=O)OCC1c2ccccc2-c2ccccc21)C(=O)NCc1ccccc1 (HELM PEPTIDE1{[O=C(OCC1c2ccccc2-c2ccccc21)[*:2]].P.S.L.[c1ccc(CN[*:1])cc1]}$$$$V2.0) | > 20 µM | > 20 µM | > 20 µM
13 | – | – | CC(C)C[C@H](NC(=O)[C@H](CO)NC(=O)[C@@H](NC(=O)OCC1c2ccccc2-c2ccccc21)C(C)C)C(=O)NCc1ccccc1 (HELM PEPTIDE1{[O=C(OCC1c2ccccc2-c2ccccc21)[*:2]].V.S.L.[c1ccc(CN[*:1])cc1]}$$$$V2.0) | 5.91 µM | 13.6 µM | > 20 µM
14 | – | – | CC(C)C[C@H](NC(=O)[C@H](CO)NC(=O)[C@H](C)NC(=O)OCc1ccccc1)C(=O)NCc1ccccc1 (HELM PEPTIDE1{[O=C(OCc1ccccc1)[*:2]].A.S.L.[c1ccc(CN[*:1])cc1]}$$$$V2.0) | > 20 µM | > 20 µM | > 20 µM
15 | – | – | CC[C@H](C)[C@H](NC(=O)OCc1ccccc1)C(=O)N[C@@H](CO)C(=O)N[C@@H](CC(C)C)C(=O)NCc1ccccc1 (HELM PEPTIDE1{[O=C(OCc1ccccc1)[*:2]].I.S.L.[c1ccc(CN[*:1])cc1]}$$$$V2.0) | > 20 µM | > 20 µM | > 20 µM
16 | – | – | CC(C)C[C@H](NC(=O)OCc1ccccc1)C(=O)N[C@@H](CC(C)C)C(=O)N[C@@H](CC(C)C)C(=O)NCc1ccccc1 (HELM PEPTIDE1{[O=C(OCc1ccccc1)[*:2]].L.L.L.[c1ccc(CN[*:1])cc1]}$$$$V2.0) | 9.51 µM | 8.93 µM | > 20 µM
17 | – | – | CC(C)C[C@H](NC(=O)OCc1ccccc1)C(=O)N[C@@H](CO)C(=O)N[C@@H](CC(C)C)C(=O)NCc1ccccc1 (HELM PEPTIDE1{[O=C(OCc1ccccc1)[*:2]].L.S.L.[c1ccc(CN[*:1])cc1]}$$$$V2.0) | > 20 µM | 15.8 µM | > 20 µM
18 | – | – | CC(C)C[C@H](NC(=O)[C@H](CO)NC(=O)[C@@H](NC(=O)OCc1ccccc1)C(C)C)C(=O)NCc1ccccc1 (HELM PEPTIDE1{[O=C(OCc1ccccc1)[*:2]].V.S.L.[c1ccc(CN[*:1])cc1]}$$$$V2.0) | 3.73 µM | 9.46 µM | > 20 µM
